Measurements reported in ChEMBL document CHEMBL1255516, “Identification of a new biaryl scaffold generating potent renin inhibitors” (Bioorg Med Chem Lett, 2010).
pIC50: −log10 of the molar value.

Molecular target: T1, Renin (Homo sapiens, UniProt P00797)
T1 sequence (P00797 whole entry): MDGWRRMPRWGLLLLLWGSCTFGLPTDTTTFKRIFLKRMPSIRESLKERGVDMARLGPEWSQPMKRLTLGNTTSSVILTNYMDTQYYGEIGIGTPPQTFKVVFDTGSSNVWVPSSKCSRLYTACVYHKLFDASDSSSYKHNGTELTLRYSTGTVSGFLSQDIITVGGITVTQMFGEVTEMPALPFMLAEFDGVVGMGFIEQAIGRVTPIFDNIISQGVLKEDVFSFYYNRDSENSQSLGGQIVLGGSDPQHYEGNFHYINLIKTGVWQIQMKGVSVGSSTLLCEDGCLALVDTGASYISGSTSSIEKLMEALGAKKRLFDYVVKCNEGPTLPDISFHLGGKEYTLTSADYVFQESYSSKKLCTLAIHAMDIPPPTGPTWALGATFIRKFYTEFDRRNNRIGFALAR
Assay: Inhibition of human recombinant renin in phosphate buffer
Settings: not given
In short: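 Recombinant human renin in PBS with 1 mM EDTA, 0.1% BSA, pH 7.4, premixed at 4 °C with human tetradecapeptide(1–14) substrate (stock 5 μM in 10 mM HCl) and hydroxyquinoline sulfate (stock 30 mM). Compounds diluted in DMSO were added, then incubated 3 h at 37 °C. Angiotensin I accumulation was measured; IC50 from % inhibition curve fit, mean of at least two experiments.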

| pIC50 | Compound |
| --- | --- |
| 10.05 | COC(=O)CCc1ccccc1-c1ccc(C(CN)Cc2ccc(OCCOc3c(Cl)cc(C)cc3Cl)cc2)c(C)c1 (stereo not drawn) |
| 8.99 | Cc1cc(Cl)c(OCCOc2ccc(CC(CN)c3ccc(-c4ccccc4CCOC(N)=O)cc3C)cc2)c(Cl)c1 (stereo not drawn) |
| 10.40 | CC(=O)NCCc1ccccc1-c1ccc(C(CN)Cc2ccc(OCCOc3c(Cl)cc(C)cc3Cl)cc2)c(C)c1 (stereo not drawn) |
| 9.01 | CC(=O)NCCCc1ccccc1-c1ccc(C(CN)Cc2ccc(OCCOc3c(Cl)cc(C)cc3Cl)cc2)c(C)c1 (stereo not drawn) |
| 9.28 | Cc1cc(Cl)c(OCCOc2ccc(CC(CN)c3ccc(-c4ccccc4Cl)cc3Cl)cc2)c(Cl)c1 (stereo not drawn) |
| 9.36 | COCCCc1ccccc1-c1ccc(C(CN)Cc2ccc(OCCOc3c(Cl)cc(C)cc3Cl)cc2)c(C)c1 (stereo not drawn) |
| 7.89 | COC(=O)Cc1ccccc1-c1ccc(C(CN)Cc2ccc(OCCOc3c(Cl)cc(C)cc3Cl)cc2)c(C)c1 (stereo not drawn) |
| 8.68 | CC(=O)NCc1ccccc1-c1ccc(C(CN)Cc2ccc(OCCOc3c(Cl)cc(C)cc3Cl)cc2)c(C)c1 (stereo not drawn) |
| 8.41 | Cc1cc(Cl)c(OCCOc2ccc(CC(CN)c3ccc(-c4cnc5cnccn45)cc3C)cc2)c(Cl)c1 (stereo not drawn) |
| 8.77 | Cc1cc(Cl)c(OCCOc2ccc(CC(CN)c3ccc(-c4ccnc(N)c4)cc3C)cc2)c(Cl)c1 (stereo not drawn) |
| 8.31 | Cc1cc(Cl)c(OCCOc2ccc(CC(CN)c3ccc(-c4cncnc4)cc3C)cc2)c(Cl)c1 (stereo not drawn) |

Test system: not listed separately
Assay: Oral bioavailability in Sprague-Dawley rat at 30 mg/kg
Assay type: ADME, organism-based
Settings: in vivo
In short: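 Sprague–Dawley rats dosed orally at 30 mpk as the HCl salt in 0.5% methocel, 5 ml/kg; iv reference dose 4 mpk in 60% PEG 200/water, 1 ml/kg.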

| bioavailability [%] | Compound |
| --- | --- |
| 23 | CC(=O)NCCc1ccccc1-c1ccc(C(CN)Cc2ccc(OCCOc3c(Cl)cc(C)cc3Cl)cc2)c(C)c1 (stereo not drawn) |

Molecular target: T1, Renin
Assay: Inhibition of human recombinant renin in plasma
Settings: not given
In short: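 Pooled frozen human citrate plasma supplemented with recombinant human renin (150 pg/ml final). Inhibitor in DMSO at various concentrations added to a 7:1 mix of plasma and trapping anti-angiotensin I antibody (final antiserum 1:50,000) in Tris/EDTA, pH 7.2.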

| pIC50 | Compound |
| --- | --- |
| 6.85 | COC(=O)CCc1ccccc1-c1ccc(C(CN)Cc2ccc(OCCOc3c(Cl)cc(C)cc3Cl)cc2)c(C)c1 (stereo not drawn) |
| 6.99 | Cc1cc(Cl)c(OCCOc2ccc(CC(CN)c3ccc(-c4ccccc4CCOC(N)=O)cc3C)cc2)c(Cl)c1 (stereo not drawn) |
| 6.88 | CC(=O)NCCCc1ccccc1-c1ccc(C(CN)Cc2ccc(OCCOc3c(Cl)cc(C)cc3Cl)cc2)c(C)c1 (stereo not drawn) |
| 6.27 | COC(=O)Cc1ccccc1-c1ccc(C(CN)Cc2ccc(OCCOc3c(Cl)cc(C)cc3Cl)cc2)c(C)c1 (stereo not drawn) |
| 6.86 | CC(=O)NCc1ccccc1-c1ccc(C(CN)Cc2ccc(OCCOc3c(Cl)cc(C)cc3Cl)cc2)c(C)c1 (stereo not drawn) |
| 6.38 | Cc1cc(Cl)c(OCCOc2ccc(CC(CN)c3ccc(-c4cnc5cnccn45)cc3C)cc2)c(Cl)c1 (stereo not drawn) |
| 6.64 | Cc1cc(Cl)c(OCCOc2ccc(CC(CN)c3ccc(-c4ccnc(N)c4)cc3C)cc2)c(Cl)c1 (stereo not drawn) |
| 6.21 | Cc1cc(Cl)c(OCCOc2ccc(CC(CN)c3ccc(-c4cncnc4)cc3C)cc2)c(Cl)c1 (stereo not drawn) |

| Compound | pIC50 |
| --- | --- |
| Cc1cc(Cl)c(OCCOc2ccc(CC(CN)c3ccc(-c4ccccc4CCC(=O)N(C)C)cc3C)cc2)c(Cl)c1 (stereo not drawn) | 5.95 |

Test system: Rattus norvegicus
Assay: AUC in Sprague-Dawley rat at 30 mg/kg, po
Settings: in vivo

| AUC [µM·h] | Compound |
| --- | --- |
| 8.3 | COCCCc1ccc(Cl)c(CN(C(=O)[C@@H](CN)Cc2ccc(OCCOc3c(Cl)cc(C)cc3Cl)cc2)C2CC2)c1 |

Test system: not listed separately
Assay: AUC in Sprague-Dawley rat at 30 mg/kg, po
Settings: Sprague-Dawley, plasma

| AUC [µM·h] | Compound |
| --- | --- |
| 5.5 | CC(=O)NCCc1ccccc1-c1ccc(C(CN)Cc2ccc(OCCOc3c(Cl)cc(C)cc3Cl)cc2)c(C)c1 (stereo not drawn) |

Test system: not listed separately
Assay: Half life in Sprague-Dawley rat at 4 mg/kg, iv
Assay type: ADME, organism-based
Parameters: dose 4 mg/kg, route intravenous
Settings: in vivo
In short: (§1)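 Sprague–Dawley rats dosed iv at 4 mpk as the HCl salt in 60% PEG 200/water, 1 ml/kg.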

| half-life [h] | Compound |
| --- | --- |
| 6 | COCCCc1ccc(Cl)c(CN(C(=O)[C@@H](CN)Cc2ccc(OCCOc3c(Cl)cc(C)cc3Cl)cc2)C2CC2)c1 |
| 7 | CC(=O)NCCc1ccccc1-c1ccc(C(CN)Cc2ccc(OCCOc3c(Cl)cc(C)cc3Cl)cc2)c(C)c1 (stereo not drawn) |

Test system: not listed separately
Assay: Volume of distribution at steady state in Sprague-Dawley rat at 4 mg/kg, iv
Assay type: ADME, organism-based
Parameters: dose 4 mg/kg, route intravenous
Settings: in vivo, read-out: Vdss
In short: as §1

| Vd [L/kg] | Compound |
| --- | --- |
| 12 | COCCCc1ccc(Cl)c(CN(C(=O)[C@@H](CN)Cc2ccc(OCCOc3c(Cl)cc(C)cc3Cl)cc2)C2CC2)c1 |
| 9 | CC(=O)NCCc1ccccc1-c1ccc(C(CN)Cc2ccc(OCCOc3c(Cl)cc(C)cc3Cl)cc2)c(C)c1 (stereo not drawn) |

Test system: not listed separately
Assay: Clearance in Sprague-Dawley rat at 4 mg/kg, iv
Assay type: ADME, organism-based
Parameters: dose 4 mg/kg, route intravenous
Settings: in vivo
In short: as §1

| clearance [mL/min/kg] | Compound |
| --- | --- |
| 34 | CC(=O)NCCc1ccccc1-c1ccc(C(CN)Cc2ccc(OCCOc3c(Cl)cc(C)cc3Cl)cc2)c(C)c1 (stereo not drawn) |
